≈ marks a conversion by molar mass, not a printed value.
Legend:
Raji [1] = test: Inhibitory effect on the proliferation of human B-lymphoblast Raji cells.; format: functional, cell-based
In short: (§1)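 7.5 × 10^4 cells in growth medium were exposed in microplate wells to a range of compound concentrations. Proliferation ran 72 h at 37 °C under humidified, CO2-controlled conditions, followed by Coulter counter cell counts. IC50 is the compound concentration giving 50% inhibition of proliferation.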

[2] = Inhibitory effect on the proliferation of murine mammary carcinoma FM3A cells; format: functional, cell-based; conditions: Mus musculus
In short: (§2)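 5 × 10^4 cells were suspended in growth medium in microplate wells with varying concentrations of compound. They grew for 48 h at 37 °C in a humidified CO2-controlled atmosphere and were then counted in a Coulter counter. IC50 is the concentration inhibiting cell proliferation by 50%.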

MT4 [3] = test: Inhibitory effect on the proliferation of human T-lymphocyte MT-4 cells; format: functional, cell-based
In short: (§3)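 MT-4 cells (7.5 × 10^4 per well) in growth medium were incubated with graded compound concentrations for 120 h at 37 °C in a humidified CO2 atmosphere. Cell viability was assessed by trypan blue dye exclusion. IC50 is the concentration required for 50% inhibition of proliferation.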

L1210 [4] = test: Inhibitory effect on the proliferation of murine leukemia L1210 cells; format: functional, cell-based; conditions: Mus musculus; in short: as §2
[5] = Inhibitory effect on the proliferation of human T-lymphoblast molt/4F cells; format: functional; in short: as §1
Raji [6] = test: Inhibitory effect on the proliferation of human B-lymphoblast Raji cells; format: functional, cell-based; in short: as §1
L1210 [7] = test: Inhibitory effect on the proliferation of murine leukemia L1210 cells.; format: functional, cell-based; conditions: Mus musculus; in short: as §2
MT4 [8] = test: Inhibitory effect on the proliferation of human T-lymphocyte MT-4 cells.; format: functional, cell-based; in short: as §3
[9] = Inhibitory effect on the proliferation of T-lymphoblast molt/4F cells.; format: functional; conditions: Homo sapiens; in short: as §1

IC50 (Raji [1]) | IC50 (L1210 [4]) | IC50 (Raji [6]) | IC50 (L1210 [7]) | Structure (SMILES) | IC50 [2] | IC50 (MT4 [3]) | IC50 [5] | IC50 (MT4 [8]) | IC50 [9]
 | 64 µg/mL (≈ 195 µM) | 50.7 µg/mL (≈ 154 µM) |  | C/C(=C\COc1ccccc1)CC/C=C(\C)C1CC(=O)C(C)(C)O1 (stereo not given) | 59 µg/mL (≈ 180 µM) | 43.1 µg/mL (≈ 131 µM) | 27.6 µg/mL (≈ 84 µM) |  | 
40.3 µg/mL (≈ 123 µM) |  |  | 38.7 µg/mL (≈ 119 µM) | C/C(=C\COc1ccccc1)CC/C=C(\C)C1=CC(=O)C(C)(C)O1 | 44.2 µg/mL (≈ 135 µM) | 29.4 µg/mL (≈ 90.1 µM) | 35.2 µg/mL (≈ 108 µM) |  | 
 | 40.2 µg/mL (≈ 113 µM) | 43 µg/mL (≈ 121 µM) |  | COc1ccc(OC/C=C(\C)CC/C=C(\C)C2=CC(=O)C(C)(C)O2)cc1 | 43.8 µg/mL (≈ 123 µM) | 33.9 µg/mL (≈ 95.1 µM) | 38.6 µg/mL (≈ 108 µM) |  | 
226 µg/mL (≈ 688 µM) |  |  | 211 µg/mL (≈ 643 µM) | C/C(=C\COc1ccc2ccc(=O)oc2c1)C1CC(=O)C(C)(C)O1 (stereo not given) | 215 µg/mL (≈ 655 µM) |  |  | 107 µg/mL (≈ 326 µM) | 97.5 µg/mL (≈ 297 µM)
 | 66.5 µg/mL (≈ 186 µM) | 50 µg/mL (≈ 139 µM) |  | COc1cccc(OC/C=C(\C)CC/C=C(\C)C2CC(=O)C(C)(C)O2)c1 (stereo not given) | 68.7 µg/mL (≈ 192 µM) | 51.5 µg/mL (≈ 144 µM) | 33.8 µg/mL (≈ 94.3 µM) |  | 
 | 36.3 µg/mL (≈ 102 µM) | 45.8 µg/mL (≈ 128 µM) |  | COc1cccc(OC/C=C(\C)CC/C=C(\C)C2=CC(=O)C(C)(C)O2)c1 | 45.9 µg/mL (≈ 129 µM) | 34 µg/mL (≈ 95.4 µM) | 35.9 µg/mL (≈ 101 µM) |  | 

The remaining lines, values behind:

Structure (SMILES) | IC50 (Raji [1]) | IC50 (L1210 [4]) | IC50 (Raji [6]) | IC50 (L1210 [7]) | IC50 [2] | IC50 (MT4 [3]) | IC50 [5] | IC50 (MT4 [8]) | IC50 [9]
C/C(=C\COc1c(Cl)cccc1Cl)CC/C=C(\C)C1CC(=O)C(C)(C)O1 (stereo not given) | 59.9 µg/mL (≈ 151 µM) | 58 µg/mL (≈ 146 µM) |  |  | 51.2 µg/mL (≈ 129 µM) | 32.5 µg/mL (≈ 81.8 µM) | 50.5 µg/mL (≈ 127 µM) |  | 
C/C(=C\COc1c(Cl)cccc1Cl)CC/C=C(\C)C1=CC(=O)C(C)(C)O1 |  | 30.7 µg/mL (≈ 77.7 µM) | 26.2 µg/mL (≈ 66.3 µM) |  | 35.3 µg/mL (≈ 89.3 µM) | 15.5 µg/mL (≈ 39.2 µM) | 27.4 µg/mL (≈ 69.3 µM) |  | 
C/C(=C\COc1ccc2ccc(=O)oc2c1)CC/C=C(\C)C1CC(=O)C(C)(C)O1 (stereo not given) | 50.7 µg/mL (≈ 128 µM) |  |  | 64.5 µg/mL (≈ 163 µM) | 54.2 µg/mL (≈ 137 µM) |  |  | 42.9 µg/mL (≈ 108 µM) | 24.2 µg/mL (≈ 61 µM)
C/C(=C\COc1ccc2ccccc2c1)CC/C=C(\C)C1=CC(=O)C(C)(C)O1 | 63.2 µg/mL (≈ 168 µM) |  |  | 47.4 µg/mL (≈ 126 µM) | 56.4 µg/mL (≈ 150 µM) |  | 51.6 µg/mL (≈ 137 µM) | 38.6 µg/mL (≈ 103 µM) | 
C/C(=C\COc1ccc2ccccc2c1)CC/C=C(\C)C1CC(=O)C(C)(C)O1 (stereo not given) | 47.9 µg/mL (≈ 127 µM) |  |  | 24.9 µg/mL (≈ 65.8 µM) | 38.4 µg/mL (≈ 101 µM) |  | 26.9 µg/mL (≈ 71.1 µM) | 48.8 µg/mL (≈ 129 µM) | 
C/C(=C\COc1ccc2ccc(=O)oc2c1)CC/C=C(\C)C1=CC(=O)C(C)(C)O1 | 25.2 µg/mL (≈ 63.9 µM) |  |  | 39.7 µg/mL (≈ 101 µM) | 53.7 µg/mL (≈ 136 µM) |  |  | 15.6 µg/mL (≈ 39.5 µM) | 28.5 µg/mL (≈ 72.2 µM)
C/C(=C\COc1ccc2ccc(=O)oc2c1)C1=CC(=O)C(C)(C)O1 [GEIPARVARIN] | 8.25 µg/mL (≈ 25.3 µM) |  |  | 5.31 µg/mL (≈ 16.3 µM) | 7.87 µg/mL (≈ 24.1 µM) |  |  | 1.64 µg/mL (≈ 5.03 µM) | 7.92 µg/mL (≈ 24.3 µM)

From ChEMBL document CHEMBL1126046, “Geiparvarin analogues. 3. Synthesis and cytostatic activity of 3(2H)-furanone and 4,5-dihydro-3(2H)-furanone congeners of geiparvarin, containing a geraniol-like fragment in the side chain” (J Med Chem, 1992)
